Calls of active or inactive are those of the source. The calls are words filed in the database; no cut-off is given here.
Legend:
[1] = system: Yersinia pseudotuberculosis YPIII; experiment: Antimicrobial activity against Yersinia pseudotuberculosis YPIII PIB102-Elux at 364 uM by spectrophotometry; format: functional
[2] = Inhibition of YopH in Yersinia pseudotuberculosis YPIII PIB102-Elux using p-nitrophenyl phosphate as substrate measured after 3 hrs 15 mins by phosphatase enzyme assay
Procedure, shortened: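 Same YopE-reporter culture and incubation, with Ca2+-depleted BHI and compounds at 10–100 μM. Before decanal addition, an aliquot went into pNPP (12.5 mM in 20 mM MES pH 5.0, 0.8 mM DTT). This was incubated 15 min at 37 °C, stopped with NaOH and read at 405 nm. IC50 was interpolated from dose–response curves. Bacteria in BHI with 2.5 mM Ca2+ were the negative control.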

[3] = Inhibition of YopE in Yersinia pseudotuberculosis YPIII PIB102-Elux measured after 3 hrs 15 mins by luminescent reporter-gene assay
Procedure, shortened: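 Strain was grown on LB agar with 25 μg/mL chloramphenicol for 48 h at 26 °C, then in BHI with chloramphenicol for 12−16 h at 26 °C. It was diluted to OD620 0.2, then 1 in 4 into Ca2+-depleted BHI (5 mM EGTA, 20 mM MgCl2). Compounds were tested at 10–100 μM. Incubation was 1 h at 26 °C, 3 h at 37 °C, then 15 min at 26 °C. Luminescence was read after adding 0.1% decanal, and IC50 was interpolated from dose–response.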

| Compound | Activity [1] | IC50 [2] [µM] | IC50 [3] [µM] |
| --- | --- | --- | --- |
| Oc1ccc([C@@H]2c3c(O)cc(O)cc3[C@@H]3c4c(cc(O)cc4[C@H]2[C@@H]2c4cc(O)cc5c4[C@@H](c4cc(O)cc(O)c4[C@H]2c2ccc(O)cc2)[C@H](c2ccc(O)cc2)O5)O[C@H]3c2ccc(O)cc2)cc1 | inactive | 2.9 | 8.8 |
| CN[C@@H]1[C@H](O[C@H]2[C@H](O[C@H]3[C@H](O)[C@@H](O)[C@H](N=C(N)N)[C@@H](O)[C@@H]3N=C(N)N)O[C@@H](C)[C@]2(O)C=O)O[C@@H](CO)[C@H](O)[C@H]1O [STREPTOMYCIN] | – | 31 | 38 |
| OC[C@H]1O[C@@H](Oc2cc3c4c(c2)[C@@H]([C@@H]2c5cc(O)cc6c5[C@@H](c5cc(O)cc(O)c5[C@H]2c2ccc(O)cc2)[C@H](c2ccc(O)cc2)O6)[C@H](c2ccc(O)cc2)c2c(O)cc(O)cc2[C@H]4[C@H](c2ccc(O)cc2)O3)[C@H](O)[C@@H](O)[C@@H]1O [VATALBINOSIDE A] | inactive | 4.5 | 12.5 |
| Oc1ccc([C@@H]2c3c(O)cc(O)cc3[C@@H]3c4c(cc(O)c5c4[C@@H]2[C@H](c2ccc(O)cc2)[C@H]5c2cc(O)cc4c2[C@@H](c2cc(O)cc(O)c2)[C@H](c2ccc(O)cc2)O4)O[C@H]3c2ccc(O)cc2)cc1 [Vaticanol B] | – | 3.3 | 9.9 |

Reference: ChEMBL document CHEMBL3351227, “Solving the supply of resveratrol tetramers from Papua New Guinean rainforest anisoptera species that inhibit bacterial type III secretion systems” (J Nat Prod, 2014)
